# Most compounds without a hit are left out; they make up all but 1.9% or so of the library.
# LEDGF integ inh = blocks HIV-1 LEDGF/p75-dependent DNA integration | TR-FRET IN-LEDGF/p75 DNA integration, Eu/Cy5 | inhibition, % at 3.7 µM | hit rate 0.64% among 370,000;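 active = inhibition above the screen-wide mean plus 3 SD, cut at about 13% in these data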;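 also: signal is the Cy5 over europium emission ratio at 671 and 618 nm; 0% = plate median of compound wells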
# TDP2 absorb = blocks human TDP2 phosphodiesterase activity; inhibition, % at 12.8 µM; O95551; hit rate 0.34% among 370,000; recombinant TDP2, T5PNP hydrolysis, p-nitrophenol absorbance 415 nm;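 active = inhibition above the mean of all tested compounds plus 3 SD, set per campaign, cut at about 25% in these data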;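 also: 0% = DMSO with enzyme and 100% = buffer with substrate but no TDP2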
#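 System – recombinant human TDP2 · Amount – 120 nM TDP2 per well · Buffer or medium – Mg2+-containing Tris-HCl buffer, pH 7.5 · Reagent – T5PNP substrate, 5 mM · Dosing – 12.8 µM single point, 1% DMSO · Incubation – 2 h at 37 °C · Measured by – epi absorbance · Read-out basis – percent inhibition · Benchmarks – high control without enzyme, low control DMSO plus TDP2 · Repeats – singlicate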
# UHRF1 MBD2 ctr = blocks human UHRF1 binding to methylated DNA | Q96T88 | UHRF1 binding to methylated oligo, TR-FRET | inhibition, % at 4.4 µM | hit rate 0.75% among 370,000 | AID 687016; in the data active = inhibition above about 21%;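 also: UHRF1 SRA domain binding a hemimethylated CpG hairpin DNA probe; 0% = median of test compound wells and 100% = reference inhibitor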
# Rin1-Abl PPI inh = human Rin1-Abl interaction inhibition; P00519+Q13671; TR-FRET Rin1/Abl binding, biochemical; inhibition, % at 7.35 µM; hit rate 0.4% among 360,000; in the data active = inhibition above about 5%, passing the limit was not always enough
# MBD2 DNA inh = MBD2-methylated oligo binding inhibition | Q9UBB5 | TR-FRET, MBD2 binding to methylated oligonucleotide | inhibition, % at 4.4 µM | hit rate 0.31% among 370,000 | AID 686964; in the data active = inhibition above about 13%
# TDP2 confirm = confirmation of human TDP2 inhibitors; recombinant human TDP2, absorbance read-out; inhibition, % at 12.8 µM; shares compounds with TDP2 absorb; hit rate 22% among 1,100; in the data active = inhibition above about 25%;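 also: 0% = vehicle with enzyme and 100% = no enzyme buffer only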
# IN multimer up = counter-screen for LEDGF/p75 integration inhibitors: HIV-1 integrase multimerization activators | AID 1053131 | activation, % at 7.7 µM | hit rate 17% among 2,000 | shares compounds with LEDGF integ inh | TR-FRET HIV-1 integrase multimerization, biochemical; in the data active = activation above about 8.9%
# TRFRET interf = TR-FRET optical interference, LEDGF/p75 integration counter-screen. TR-FRET optical interference counterscreen, HIV-1 IN multimerization. shares compounds with LEDGF integ inh. 2,000 tested, under 10 active. inhibition, % at 7.7 µM;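 active = inhibition above the mean over all tested compounds plus 3 SD, which no compound reached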;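 also: 0% = integrase with antibodies and DMSO and 100% = antibodies without integrase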
# IN-LEDGF confirm = confirmation of HIV-1 LEDGF/p75-dependent integration inhibitors. TR-FRET LEDGF/p75-dependent HIV-1 integration, biochemical. hit rate 36% among 2,000. shares compounds with LEDGF integ inh. inhibition, % at 3.7 µM; in the data active = inhibition above about 14%
# Starred values were filed as active, the others as inactive; . = no result given.
SMILES,LEDGF integ inh,TDP2 absorb,UHRF1 MBD2 ctr,Rin1-Abl PPI inh,MBD2 DNA inh,TDP2 confirm,IN multimer up,TRFRET interf,IN-LEDGF confirm
COc1cc2[nH]c(Cl)c([N+](=O)[O-])c2cc1OC,48.7*,39.8*,8.6,-3.1,-1.9,2.9,2.5,-9.0,8.9
Cc1ccccc1NC1=C/C(=N\S(=O)(=O)c2ccc(C(=O)O)cc2)c2ccccc2C1=O,40.1*,80.9*,-1.4,-1.9,-9.2,75.0*,0.2,-0.9,74.1*
CC(C)C1NC2(C(=O)c3ccccc3C2=O)C2C(=O)N(c3ccc(F)cc3)C(=O)C12 (configuration not stated),38.8*,40.0*,0.0,-5.1,-3.3,1.6,1.6,-5.9,-1.4
Cc1ccc(CN(C)C(=O)c2cccc(S(=O)(=O)N3CCCC3)c2)cc1,2.3,3.8,0.6,1.8,-1.5,.,.,.,.
O=C(O)Cc1ccc(N2N=C(c3ccccc3)CC2=O)cc1,26.1*,70.7*,18.0,4.3,8.9,4.7,1.1,-5.3,9.8
COc1ccc(-c2nc3ccc(Cl)cn3c2Cc2ccccc2C(F)(F)F)cc1OC,8.5,-9.2,1.2,4.3,1.6,.,.,.,.
C/C(=C\C(=O)c1ccccc1)Nc1ccc(N2CCOCC2)cc1,21.8*,33.4*,1.2,-7.2,-4.6,-5.9,3.0,-10.6,-7.5
CCCCC(=Nc1ccc(N)cc1)C1=C(O)C(C(=O)OC)C(C)(C)CC1=O (configuration not stated),45.6*,60.3*,12.8,2.8,-6.2,16.6,18.9*,-67.2,3.9
COc1cc(NC(C)CCCN)c2ncccc2c1 (configuration not stated),34.8*,64.2*,3.0,-0.6,-11.6,18.0,1.6,-8.2,31.3*
Oc1ccc(Nc2ccccc2F)c2cccnc12,34.2*,35.7*,-3.2,.,-15.7,-15.5,1.6,-8.2,1.2
Cc1cccc(NC(=O)c2ccccc2NC(=O)Cc2ccccc2)c1C,0.5,13.8,0.5,6.0,9.9,.,.,.,.
O=C1C=C(Nc2cccnc2)c2ccccc2C1=O,29.3*,71.8*,1.1,-4.7,-26.1,59.0*,4.0,-14.1,55.2*
Cc1ccc(NCC(=O)c2ccccc2)cc1Cl,-3.8,-1.9,-1.4,-3.9,0.7,.,.,.,.
CC1=NN(c2ccccc2)C(=O)C1C(=O)c1ccccc1 (configuration not stated),-2.8,8.9,-7.6,0.9,-1.5,.,.,.,.
COC(=O)c1cccc(-c2ccc(C(c3c(C)[nH][nH]c3=O)c3c(C)[nH][nH]c3=O)o2)c1,13.5*,57.0*,14.9,6.0,-2.5,32.3*,-0.5,1.8,10.6
C=CCNC(=O)c1ccc2nc(Cc3ccc(OC)cc3)oc2c1,3.6,-4.8,-3.8,2.1,2.2,.,.,.,.
CCOc1cccc(-c2cc(=O)[nH][nH]2)c1,28.6*,44.5*,0.3,-1.7,2.1,9.5,1.8,-6.2,3.6
CCc1ccc(CNC(=O)CCC(=O)N2Cc3cccc(OC)c3Oc3ncccc32)cc1,0.2,-3.4,1.0,-0.1,-7.5,.,.,.,.
CC(=O)N(/N=C1\Sc2ccccc2C1=O)c1cccc(C)c1,22.2*,68.9*,-10.6,-4.3,-6.1,52.9*,-0.9,3.2,50.9*
O=C1C=C(Nc2ccccc2O)c2ccccc2C1=O,28.1*,60.6*,-7.7,-4.7,-28.8,53.8*,18.7*,-66.1,37.0*
Cc1cc(C)cc(C(=O)NCC(=O)OCC(=O)c2c(N)n(C)c(=O)n(C)c2=O)c1,-2.1,3.8,0.6,-0.8,2.9,.,.,.,.
Nc1ccccc1SCC(=O)Nc1ccc(N2CCOCC2)cc1,17.9*,28.4*,-5.5,2.2,-4.4,7.0,1.9,-9.7,1.1
CC(=O)c1ccc(NC(=S)Nc2ccc(N3CCOCC3)cc2)cc1,15.0*,27.9*,2.1,-2.7,-3.5,8.0,-0.3,1.4,1.6
COc1cccc(-c2cc(=O)[nH][nH]2)c1,20.8*,77.4*,6.7,-0.5,-0.5,0.0,4.2,-21.0,8.3
CC1(C)CC(=O)C2=C(C1)N(CC1CCCO1)C(=O)C2(O)C(F)(F)F (configuration not stated),-3.5,-3.2,1.0,-0.1,-4.2,.,.,.,.
SMILES,LEDGF integ inh,TDP2 absorb,UHRF1 MBD2 ctr,Rin1-Abl PPI inh,MBD2 DNA inh,TDP2 confirm,IN multimer up,TRFRET interf,IN-LEDGF confirm
COC(=O)c1ccc2nc(-c3ccc(F)cc3)c(Cc3ccccc3OC)n2c1,-0.9,-3.0,16.8,.,4.2,.,.,.,.
CC1CCCN(C(=O)Cn2nnc(-c3ccc(F)cc3)n2)C1 (configuration not stated),-1.5,-2.4,1.4,1.8,5.3,.,.,.,.
N#CC1C(=O)Nc2cccnc21 (configuration not stated),27.4*,65.6*,3.1,2.4,-8.2,2.8,3.1,-11.3,5.0
CCCCCCc1ccc(NC(=O)[C@@H]2CC=C[C@@H]3CCN(Cc4ccccc4)C(=O)[C@@H]32)cc1,1.0,-4.2,0.2,.,-3.0,.,.,.,.
CCN(CC)C(=O)CSc1nnc(-c2ccc(C(C)(C)C)cc2)n1Cc1ccco1,-1.6,-0.9,0.0,.,-2.7,.,.,.,.
O=C(CCCOC(=O)c1ccc(O)cc1O)c1ccc(Br)cc1,1.8,-9.8,2.2,-3.8,0.3,.,.,.,.
CN(Cc1cnn(C)c1)Cc1nc(-c2ccc(Cl)cc2)no1,-5.3,-9.5,1.6,-2.6,1.5,.,.,.,.
CC1=CC2(O)OCCN(CCO)C2=CC1=O (configuration not stated),31.3*,32.5*,10.0,-0.1,2.1,9.3,3.8,-19.3,14.0*
Cn1c(COc2ccccc2)nnc1SCC(=O)Nc1ccccc1-c1ccccc1,-0.3,-7.7,0.2,.,-3.7,.,.,.,.
CCC(=Nc1ccc(N)cc1)C1=C(O)C(C(=O)OC)C(C)(C)CC1=O (configuration not stated),31.7*,55.0*,20.8*,4.7,-1.8,17.3,20.3*,-72.1,6.8
O=S(=O)(c1ccc(C(F)(F)F)cc1)N1CCCc2nc(-c3ccc(Br)cc3)ccc21,2.5,-8.8,2.1,.,0.4,.,.,.,.
COC(=O)c1ccc2nc(-c3cccc(Cl)c3)c(Cc3cccc(F)c3)n2c1,7.7,3.6,19.2,.,2.4,.,.,.,.
CCOC(=O)[C@]12CCCCC/C=C\1N(CCc1ccc(Cl)cc1)C(=O)[C@H]2CC(=O)NCc1cccs1,-2.4,0.7,-1.8,.,-3.1,.,.,.,.
C=CCNC(=O)Nc1ccc2c(c1)[C@@]1(CC(=O)N(CC(C)C)C1c1ccccc1)C(=O)N2C (some centres not stated),-0.4,4.4,-0.6,.,-4.6,.,.,.,.
N#Cc1cc2ccc(N3CCOCC3)cc2cc1C#N,31.4*,68.7*,-0.8,-1.4,-7.4,5.9,4.3,-15.4,4.1
